Assays:
[1] = target: T1, Prostaglandin G/H synthase 2 (Homo sapiens) (UniProt P35354); details: Blood; at 10 µM
T1 sequence (whole entry): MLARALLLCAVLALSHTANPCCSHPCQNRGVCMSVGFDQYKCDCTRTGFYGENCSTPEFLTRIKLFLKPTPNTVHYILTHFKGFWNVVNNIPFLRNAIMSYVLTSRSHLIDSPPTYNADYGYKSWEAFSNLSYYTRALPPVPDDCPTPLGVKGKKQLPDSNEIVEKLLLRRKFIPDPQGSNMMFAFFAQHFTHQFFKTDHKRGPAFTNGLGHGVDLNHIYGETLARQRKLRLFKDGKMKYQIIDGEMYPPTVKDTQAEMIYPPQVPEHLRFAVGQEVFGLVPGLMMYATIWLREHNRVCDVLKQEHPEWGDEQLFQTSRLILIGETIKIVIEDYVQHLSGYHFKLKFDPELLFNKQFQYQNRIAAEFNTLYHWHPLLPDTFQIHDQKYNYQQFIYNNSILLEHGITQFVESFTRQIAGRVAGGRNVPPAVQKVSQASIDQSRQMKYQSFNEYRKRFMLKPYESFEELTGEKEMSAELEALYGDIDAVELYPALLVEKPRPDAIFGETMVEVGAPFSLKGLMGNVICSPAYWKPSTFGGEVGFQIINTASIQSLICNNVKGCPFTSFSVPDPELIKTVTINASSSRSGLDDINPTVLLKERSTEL

Rattus norvegicus [2] = assay: In vivo anti-inflammatory activity determined by rat carrageenan paw edema method at 10 mg/kg perorally; format: functional; details: route oral
[3] = target: Prostaglandin G/H synthase 1 (Homo sapiens, UniProt P23219); format: cell-based, U-937
[4] = target: T1, Prostaglandin G/H synthase 2 (Homo sapiens); details: Blood; at 1 µM
Rattus norvegicus [5] = assay: In vivo anti-inflammatory activity by air pouch model at 1 mg/kg perorally in rat.; format: functional; details: route oral
Summary of the method: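 Rat air pouch: sterile air (20 mL) was injected subcutaneously, with 10 mL refills every 2 days. On day 7, 2 mL of 1% lambda-carrageenan in saline was injected into the pouch. Compound was given orally (suspension in 1% CMC/Tween-80, 10 mL/kg) 0.5 h before carrageenan. At 6 h, exudate was collected and centrifuged, and supernatant PGE2 was measured by ELISA.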

Sequence of Prostaglandin G/H synthase 1 (P23219 whole entry): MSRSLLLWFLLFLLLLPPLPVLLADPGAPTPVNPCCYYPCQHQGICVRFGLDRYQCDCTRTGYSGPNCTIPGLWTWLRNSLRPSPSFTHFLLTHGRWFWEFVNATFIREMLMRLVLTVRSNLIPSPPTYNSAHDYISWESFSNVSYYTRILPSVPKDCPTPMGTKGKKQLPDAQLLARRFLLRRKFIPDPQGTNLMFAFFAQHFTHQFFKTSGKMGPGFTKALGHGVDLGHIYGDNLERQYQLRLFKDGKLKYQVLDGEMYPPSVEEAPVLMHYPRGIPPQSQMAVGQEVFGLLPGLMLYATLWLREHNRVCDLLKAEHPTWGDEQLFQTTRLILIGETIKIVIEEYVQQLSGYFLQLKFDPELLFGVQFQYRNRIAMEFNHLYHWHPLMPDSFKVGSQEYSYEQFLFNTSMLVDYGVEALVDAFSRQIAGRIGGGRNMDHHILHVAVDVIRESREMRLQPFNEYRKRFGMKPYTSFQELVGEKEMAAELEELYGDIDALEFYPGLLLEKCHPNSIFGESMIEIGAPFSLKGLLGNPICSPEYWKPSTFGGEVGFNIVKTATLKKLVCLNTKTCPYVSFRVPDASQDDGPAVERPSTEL

Row | SMILES | inhibition [1] [%] | inhibition in vivo at 10 mg/kg (Rattus norvegicus [2]) [%] | IC50 [3] [µM] | inhibition [4] [%] | inhibition in vivo at 1 mg/kg (Rattus norvegicus [5]) [%]
1 | CS(=O)(=O)c1ccc(-c2cnc(Br)n2-c2ccc(F)cc2)cc1 | 92.8 | 40.4 | > 10 | 56.2 | 35.5
2 | CC(C)Oc1ccc(-c2c(Cl)ncn2-c2ccc(S(C)(=O)=O)cc2)cc1 |  |  | > 10 |  | 
3 | Cc1ncc(-c2ccc(S(C)(=O)=O)cc2)n1-c1ccc(F)cc1 | 68 | 21.7 | > 10 |  | 
4 | COc1cc(-c2c(Cl)ncn2-c2ccc(S(C)(=O)=O)cc2)ccc1C | 100 | 9.2 | > 10 | 77.1 | 
5 | CS(=O)(=O)c1ccc(-c2c(Cl)nc(Cl)n2-c2ccc(F)cc2)cc1 | 51.6 |  | > 10 |  | 
6 | CS(=O)(=O)c1ccc(-n2cnc(Cl)c2-c2cc3ccccc3o2)cc1 |  |  | > 1 |  | 
7 | CS(=O)(=O)c1ccc(-n2cncc2-c2ccc(F)cc2)cc1 | 56.9 |  | > 10 |  | 
8 | CS(=O)(=O)c1ccc(-c2cnc(C=O)n2-c2ccc(F)cc2)cc1 | 70.9 | 27.5 | > 10 |  | 
9 | CS(=O)(=O)c1ccc(-n2cnc(Cl)c2-c2cccnc2)cc1 | 100 | 19 | > 10 | 74.9 | 
10 | Cc1ncn(-c2ccc(S(C)(=O)=O)cc2)c1-c1ccc(F)cc1 | 86.5 |  | > 10 | 34.5 | 45
11 | CC(C)c1ccc(-c2c(Cl)ncn2-c2ccc(S(C)(=O)=O)cc2)cc1 | 100 | 17 | > 10 | 70 | 
12 | CS(=O)(=O)c1ccc(-n2cnc(Cl)c2-c2ccc3c(c2)CCO3)cc1 | 65.5 | 29 | 0.11 | 69.9 | 
13 | CS(=O)(=O)c1ccc(-n2c(Cl)nc(Cl)c2-c2ccc(F)cc2)cc1 | 0 |  | > 10 |  | 
14 | CC1Cc2cc(-c3c(Cl)ncn3-c3ccc(S(C)(=O)=O)cc3)ccc2O1 (stereo not given) | 59.9 |  | > 10 |  | 
15 | CS(=O)(=O)c1ccc(-n2cnc(Cl)c2-c2ccc(Cl)cc2)cc1 | 100 | 9.1 | > 10 | 88.4 | 
16 | CSc1ccc(-c2c(Cl)ncn2-c2ccc(S(C)(=O)=O)cc2)cc1 | 88.5 | 21.7 | 0.9 | 49 | 
17 | CS(=O)(=O)c1ccc(-n2cnc(Cl)c2-c2cc(Br)co2)cc1 |  |  | > 1 |  | 
18 | CS(=O)(=O)c1ccc(-n2cnc(Br)c2-c2ccc(F)cc2)cc1 | 100 |  | > 10 | 85.2 | 91.4
19 | CS(=O)(=O)c1ccc(-c2cnc(C(=O)c3ccccc3)n2-c2ccc(F)cc2)cc1 | 95 |  | > 10 |  | 
20 | Cc1nc(Cl)c(-c2ccc(F)cc2)n1-c1ccc(S(C)(=O)=O)cc1 | 27.5 |  | > 10 |  | 

Row | SMILES | inhibition [1] [%] | inhibition in vivo at 10 mg/kg (Rattus norvegicus [2]) [%] | IC50 [3] [µM] | inhibition [4] [%] | inhibition in vivo at 1 mg/kg (Rattus norvegicus [5]) [%]
21 | COc1ccc(-c2c(Cl)ncn2-c2ccc(S(N)(=O)=O)cc2)cc1Cl | 99.9 | 24 | 1.2 |  | 
22 | CC(=O)Nc1ccc(-c2c(Cl)ncn2-c2ccc(S(C)(=O)=O)cc2)cc1 |  |  | > 10 |  | 
23 | CCOc1ccc(-c2c(Cl)ncn2-c2ccc(S(N)(=O)=O)cc2)cc1Cl | 99.9 | 18.5 | 15.5 | 26.8 | 
24 | Cc1nc(Cl)n(-c2ccc(F)cc2)c1-c1ccc(S(C)(=O)=O)cc1 | 42.6 |  | > 10 |  | 
25 | CCOc1ccc(-c2c(Cl)ncn2-c2ccc(S(C)(=O)=O)cc2)cc1Cl | 100 | 2 | > 10 | 47.7 | 
26 | Cc1cc(-c2c(Cl)ncn2-c2ccc(S(C)(=O)=O)cc2)ccc1Cl | 100 |  | 4 |  | 
27 | CS(=O)(=O)c1ccc(-n2cnc(Cl)c2-c2ccc(N)cc2)cc1 | 71.6 | 15.3 | > 10 |  | 
28 | Cc1ccc(-c2c(Cl)ncn2-c2ccc(S(C)(=O)=O)cc2)cc1F | 100 | 22.6 | > 10 | 75.1 | 18.5
29 | CCOc1cc(OCC)cc(-c2c(Cl)ncn2-c2ccc(S(C)(=O)=O)cc2)c1 | 0 |  | > 10 |  | 
30 | NS(=O)(=O)c1ccc(-n2cnc(Cl)c2-c2ccc(Cl)nc2)cc1 | 97.6 | 18.1 | > 10 | 19.6 | 
31 | CS(=O)(=O)c1ccc(-n2cnc(Cl)c2-c2ccccc2F)cc1 | 100 | 21.5 | 100 | 66.2 | 
32 | COc1c(Cl)cc(-c2c(Cl)ncn2-c2ccc(S(C)(=O)=O)cc2)cc1Cl | 99.8 | 16.5 | > 10 | 37.3 | 
33 | CCCc1ccc(-c2c(Cl)ncn2-c2ccc(S(C)(=O)=O)cc2)cc1 | 91.9 | 0 | > 10 | 60 | 
34 | CS(=O)(=O)c1ccc(-c2c(Cl)ncn2-c2ccc(F)cc2)cc1 | 15.3 |  | > 10 |  | 
35 | CS(=O)(=O)c1ccc(-n2cnc(Cc3ccccc3)c2-c2ccc(F)cc2)cc1 | 60.5 |  | > 10 |  | 
36 | CCc1ncn(-c2ccc(S(C)(=O)=O)cc2)c1-c1ccc(F)cc1 | 3.8 |  | > 10 |  | 
37 | CS(=O)(=O)c1ccc(-c2c(Br)ncn2-c2ccc(F)cc2)cc1 | 36 |  | > 10 |  | 
38 | CS(=O)(=O)c1ccc(-n2c(-c3ccc(F)cc3)cnc2C(=O)c2ccccc2)cc1 | 0 |  | > 10 |  | 
39 | COc1ccc(-c2c(Cl)ncn2-c2ccc(S(C)(=O)=O)cc2)c(F)c1 | 100 | 33 | 0.11 | 100 | 
40 | CS(=O)(=O)c1ccc(-c2cnc(CO)n2-c2ccc(F)cc2)cc1 | 8.1 |  | > 10 |  | 

Row | SMILES | inhibition [1] [%] | inhibition in vivo at 10 mg/kg (Rattus norvegicus [2]) [%] | IC50 [3] [µM] | inhibition [4] [%] | inhibition in vivo at 1 mg/kg (Rattus norvegicus [5]) [%]
41 | CCOc1ccc(-c2c(Cl)ncn2-c2ccc(S(N)(=O)=O)cc2)cc1F | 100 | 30.3 | 76 | 57 | 
42 | CS(=O)(=O)c1ccc(-n2c(-c3ccc(F)cc3)cnc2CO)cc1 | 27.4 |  | > 10 |  | 
43 | CCOc1ccc(-c2c(Cl)ncn2-c2ccc(S(C)(=O)=O)cc2)cc1F | 95.2 | 14.1 | > 10 | 96.5 | 
44 | C=CCc1ncn(-c2ccc(S(C)(=O)=O)cc2)c1-c1ccc(F)cc1 | 3.4 |  | > 10 |  | 
45 | CCOc1ccc(-c2c(Cl)ncn2-c2ccc(S(C)(=O)=O)cc2)cc1 | 100 | 16.3 | > 10 | 100 | 
46 | CCS(=O)(=O)c1ccc(-c2c(Cl)ncn2-c2ccc(S(C)(=O)=O)cc2)cc1 |  |  | > 10 |  | 
47 | COC(=O)c1ncc(-c2ccc(S(C)(=O)=O)cc2)n1-c1ccc(F)cc1 | 39.1 |  | > 10 |  | 
48 | CS(=O)(=O)c1ccc(-n2cnc(Cl)c2-c2ccc(F)cc2F)cc1 | 100 | 8.6 | 23.8 | 79.6 | 
49 | CS(=O)(=O)c1ccc(-n2c(-c3ccc(F)cc3)cnc2Cl)cc1 |  |  | > 10 |  | 
50 | CS(=O)(=O)c1ccc(-n2c(CO)nc(Cl)c2-c2ccc(F)cc2)cc1 | 2.4 |  | > 10 |  | 
51 | CS(=O)(=O)c1ccc(-n2cnc(Cl)c2-c2ccc(OC(F)(F)F)cc2)cc1 |  |  | > 10 |  | 
52 | CS(=O)(=O)c1ccc(-n2cnc(Cl)c2-c2cccc(F)c2)cc1 | 100 | 22.8 | > 10 | 51.9 | 
53 | CCCCCc1ncn(-c2ccc(S(C)(=O)=O)cc2)c1-c1ccc(F)cc1 | 64.4 |  | > 10 |  | 
54 | COc1ccc(-c2c(Cl)ncn2-c2ccc(S(C)(=O)=O)cc2)cc1 | 100 | 33.4 | 1.3 | 100 | 
55 | CS(=O)(=O)c1ccc(-n2cnc(Cl)c2-c2cc(F)cc(F)c2)cc1 | 61.6 |  | > 10 |  | 
56 | CS(=O)(=O)c1ccc(-c2cnc(CF)n2-c2ccc(F)cc2)cc1 | 16.8 |  | > 10 |  | 
57 | CCSc1ccc(-c2c(Cl)ncn2-c2ccc(S(C)(=O)=O)cc2)cc1 | 97.3 | 12.3 | > 10 | 76.7 | 
58 | CS(=O)(=O)c1ccc(-c2cncn2-c2ccc(F)cc2)cc1 | 63.4 |  | > 10 |  | 
59 | CCCOc1ccc(-c2c(Cl)ncn2-c2ccc(S(C)(=O)=O)cc2)cc1 |  |  | > 10 | 0 | 

Reference: ChEMBL document CHEMBL1145864, “Synthesis and structure-activity relationship of a new series of COX-2 selective inhibitors: 1,5-diarylimidazoles” (J Med Chem, 2003)
